According to ChEMBL document CHEMBL1125485, “Inhibitors of blood platelet cAMP phosphodiesterase. 2. Structure-activity relationships associated with 1,3-dihydro-2H-imidazo[4,5-b]quinolin-2-ones substituted with functionalized side chains” (J Med Chem, 1992):

How the values were obtained:
[1] = tested on: Oryctolagus cuniculus; test: Inhibition of thrombus formation (mean thrombus area) in conscious rabbits at 0.3 mg/kg; assay type: functional; conditions: values are per cent of control
How it was run: (§1)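 Conscious rabbit ear biolaser model: ruby laser induces microvascular thrombi. Predose mean thrombus area from 10 vessels, then compound given orally as suspension in H2O/Tween 20 and 10 trials repeated 2 h later in the same rabbit; percent inhibition versus predose. At least three rabbits.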

[2] = biological target: cGMP-dependent 3',5'-cyclic phosphodiesterase (Homo sapiens, UniProt O00408); test: Inhibition of human platelet PDE by inhibiting cyclic Guanosine monophosphate (cGMP) hydrolysis
cGMP-dependent 3',5'-cyclic phosphodiesterase, sequence (O00408 whole entry): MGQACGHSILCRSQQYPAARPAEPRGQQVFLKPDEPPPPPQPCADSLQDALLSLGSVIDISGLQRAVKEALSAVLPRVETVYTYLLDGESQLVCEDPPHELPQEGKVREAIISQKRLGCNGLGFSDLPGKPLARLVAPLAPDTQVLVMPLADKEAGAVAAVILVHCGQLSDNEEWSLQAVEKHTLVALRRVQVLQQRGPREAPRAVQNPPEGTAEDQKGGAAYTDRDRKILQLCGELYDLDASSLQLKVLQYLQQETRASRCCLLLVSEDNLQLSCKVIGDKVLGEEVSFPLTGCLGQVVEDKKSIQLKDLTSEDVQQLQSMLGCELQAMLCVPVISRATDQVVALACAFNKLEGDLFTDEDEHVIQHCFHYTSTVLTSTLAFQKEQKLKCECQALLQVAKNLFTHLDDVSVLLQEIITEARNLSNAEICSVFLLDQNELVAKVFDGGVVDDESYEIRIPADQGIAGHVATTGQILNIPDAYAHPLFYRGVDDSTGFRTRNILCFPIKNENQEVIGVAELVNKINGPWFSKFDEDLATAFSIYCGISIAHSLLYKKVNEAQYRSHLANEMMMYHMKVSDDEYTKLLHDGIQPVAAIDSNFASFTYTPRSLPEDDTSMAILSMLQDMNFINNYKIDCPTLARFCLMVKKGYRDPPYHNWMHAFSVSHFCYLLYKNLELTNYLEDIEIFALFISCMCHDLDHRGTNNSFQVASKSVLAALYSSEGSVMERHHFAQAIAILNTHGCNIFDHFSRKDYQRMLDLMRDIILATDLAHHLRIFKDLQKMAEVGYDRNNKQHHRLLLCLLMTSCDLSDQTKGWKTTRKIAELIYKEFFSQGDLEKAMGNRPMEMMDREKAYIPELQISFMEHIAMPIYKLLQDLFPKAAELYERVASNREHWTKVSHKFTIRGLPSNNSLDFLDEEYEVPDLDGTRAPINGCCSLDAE

[3] = tested on: Oryctolagus cuniculus; test: Inhibition of thrombus formation (mean thrombus area) in conscious rabbits at 3.0 mg/kg; assay type: functional; conditions: values are per cent of control; how it was run: as §1
[4] = tested on: Canis familiaris; test: Inhibition of coronary artery occlusion (mean area under flow time curve) in anesthetized dog at 0.1 mg/kg; assay type: functional; conditions: Canis lupus familiaris
How it was run: (§2)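 Modified Folts-type coronary stenosis-occlusion model of large-vessel thrombosis; read-out mean area under flow-time curve (% seconds) compared with vehicle-treated animals, as percent inhibition of thrombus formation. Five animals.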

[5] = tested on: Canis familiaris; test: Inhibition of coronary artery occlusion (mean area under flow time curve) in anesthetized dog at 0.03 mg/kg; assay type: functional; conditions: Canis lupus familiaris; how it was run: as §2
[6] = tested on: Oryctolagus cuniculus; test: Inhibition of thrombus formation (mean thrombus area) in conscious rabbits at 1.0 mg/kg; assay type: functional; conditions: values are per cent of control; how it was run: as §1
[7] = tested on: Canis familiaris; test: Inhibition of coronary artery occlusion (mean area under flow time curve) in anesthetized dog at 0.01 mg/kg; assay type: functional; conditions: Canis lupus familiaris; how it was run: as §2
[8] = species: Oryctolagus cuniculus; test: Inhibition of platelet aggregation using collagen as activating agent in rabbit platelet rich plasma (PRP); assay type: functional
How it was run: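 Rabbit platelet-rich plasma, aggregation triggered by ADP or collagen after 3 min preincubation of PRP with drug. Single or duplicate determinations, reference agent included.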

[9] = biological target: T1, Phosphodiesterase 3 (Homo sapiens, UniProt Q14432+Q13370); test: Inhibition of human platelet PDE by inhibiting cyclic Adenosine monophosphate (cAMP) hydrolysis
[10] = tested on: Mustela putorius furo; test: Change in mean arterial blood pressure (MABP) in anesthetized ferrets by intraduodenal dose at 3 mg/kg; assay type: functional, Artery; conditions: dose 10 mg/kg, in the assay text read “10 mg/kg” for “3 mg/kg”
How it was run: (§3)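 Anesthetized ferrets dosed intraduodenally; heart rate, mean arterial blood pressure and right ventricular contractile force monitored as dose-dependent changes, reported as maximum change (%). Averages from at least three separate experiments.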

[11] = tested on: Mustela putorius furo; test: Change in right ventricular contractile force (RCVF) in anesthetized ferrets by intraduodenal dose at 0.3 mg/kg; assay type: functional; conditions: Heart right ventricle, dose 3 mg/kg, in the assay text read “3 mg/kg” for “0.3 mg/kg”; how it was run: as §3
[12] = tested on: Mustela putorius furo; test: Change in right ventricular contractile force (RCVF) in anesthetized ferrets by intraduodenal dose at 10 mg/kg; conditions: Heart right ventricle
[13] = tested on: Mustela putorius furo; test: Change in heart rate (HR)in anesthetized ferrets by intraduodenal dose at 10 mg/kg
[14] = tested on: Mustela putorius furo; test: Change in heart rate (HR)in anesthetized ferrets by intraduodenal dose at 0.3 mg/kg; assay type: functional; conditions: dose 3 mg/kg, in the assay text read “3 mg/kg” for “0.3 mg/kg”; how it was run: as §3
[15] = tested on: Mustela putorius furo; test: Change in mean arterial blood pressure (MABP) in anesthetized ferrets by intraduodenal dose at 0.3 mg/kg; assay type: functional, Artery; conditions: dose 3 mg/kg, in the assay text read “3 mg/kg” for “0.3 mg/kg”; how it was run: as §3
[16] = Inhibition of human platelet c-AMP phosphodiesterase hydrolysis of cAMP
[17] = species: Rattus norvegicus; test: Oral efficacy in rats using the ex vivo aggregatory protocol; assay type: functional
How it was run: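 Rats given compound orally, then ADP-induced platelet aggregation measured ex vivo.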

[18] = species: Oryctolagus cuniculus; test: Inhibition of ADP-induced platelet aggregation in rabbit platelet rich plasma (PRP); assay type: functional
How it was run: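 Rabbit platelet-rich plasma, aggregation triggered by ADP or collagen after 3 min preincubation of PRP with drug. […] Single or duplicate determinations, reference agent included.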

[19] = biological target: T1, Phosphodiesterase 3; test: Inhibition of human platelet PDE cAMP hydrolysis
[20] = tested on: Canis familiaris; test: Inhibition of coronary artery occlusion (mean area under flow time curve) in anesthetized dog at 0.3 mg/kg; assay type: functional; conditions: Canis lupus familiaris; how it was run: as §2
[21] = tested on: Oryctolagus cuniculus; test: Inhibition of thrombus formation (mean thrombus area) in conscious rabbits at 10.0 mg/kg; assay type: functional; conditions: values are per cent of control; how it was run: as §1

Structure (SMILES)	IC50 [2] [nM]	EC50 [8] [nM]	IC50 [9] [nM]	response, % of control at 0.3 mg/kg [1] [%]	response, % of control at 3 mg/kg [3] [%]	inhibition in vivo at 0.1 mg/kg [4] [%]	inhibition in vivo at 0.03 mg/kg [5] [%]	response, % of control at 1 mg/kg [6] [%]	ED50 [17] [mg/kg]	also measured
COC(=O)CCCOc1ccc2nc3[nH]c(=O)[nH]c3cc2c1	> 100000	20	400	145	78	120	109	74		inhibition in vivo at 0.01 mg/kg [7]: 78%
O=c1[nH]c2cc3cc(OCCCCS(=O)(=O)c4ccccc4)ccc3nc2[nH]1	> 100000		1	137	62		115	74		MABP [10]: -11%; RVCF [11]: 16%; RVCF [12]: 39%; HR [13]: 31%; HR [14]: 13%; MABP [15]: -9%
Cn1c(O)nc2nc3ccc(OCCCC(=O)NC4CCCCC4)cc3cc21	> 100000	20								IC50 [19]: 700 nM
CN(C(=O)CCCOc1ccc2nc3[nH]c(=O)[nH]c3cc2c1)C1CCCCC1	6000	2	2	97			115	65	2.9	inhibition in vivo at 0.3 mg/kg [20]: > 120%
O=C1CN2Cc3c(ccc(Cl)c3Cl)N=C2N1 [ANAGRELIDE]					68	106	72	98		inhibition in vivo at 0.3 mg/kg [20]: 117%; response, % of control at 10 mg/kg [21]: 49%

Further lines, with some results ahead:

IC50 [2] [nM]	EC50 [8] [nM]	IC50 [9] [nM]	Structure (SMILES)	response, % of control at 0.3 mg/kg [1] [%]	response, % of control at 3 mg/kg [3] [%]	inhibition in vivo at 0.1 mg/kg [4] [%]	inhibition in vivo at 0.03 mg/kg [5] [%]	response, % of control at 1 mg/kg [6] [%]	ED50 [17] [mg/kg]	also measured
30000			O=C(O)CCCOc1ccc2[nH]c3nc(O)nc-3cc2c1	144	65	111	115	70		inhibition in vivo at 0.01 mg/kg [7]: 89%
	670		COC(=O)/C=C/C=C/c1ccc2[nH]c3nc(O)nc-3cc2c1						10	IC50 [16]: 90 nM
	280		CCOC(=O)/C=C/c1ccc2[nH]c3nc(O)nc-3cc2c1							IC50 [16]: 1000 nM
	950	40	CN(C)C(=O)CCCOc1ccc2[nH]c3nc(O)nc-3cc2c1						> 10	EC50 [18]: 4770 nM
